The list is not random: actives were taken first. Their share in the collection is about 2.6%.
AHR act = activates the human aryl hydrocarbon receptor | AHR-responsive luciferase reporter cells, luminescence | actives 2.5% (n = 320,000) | P35869 | activation, % at 5 µM | AID 2796; in the data active means activation above about 47%;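 further: 0% = vehicle wells and 100% = reference agonist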
procasp3 activ = activators of human procaspase-3; P42574; recombinant procaspase-3 D3A, Ac-DEVD-pNA absorbance 405 nm; activation, % at 8.5 µM; actives 0.11% (n = 330,000);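 active means activation above the mean of all tested compounds plus 3 SD, cut at about 21% in these data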;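 further: 0% = DMSO alone and 100% = DMSO wells spiked with extra 5 µM PC-3 D3A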
Target sequence (P42574 whole entry D9A/D28A/D175A): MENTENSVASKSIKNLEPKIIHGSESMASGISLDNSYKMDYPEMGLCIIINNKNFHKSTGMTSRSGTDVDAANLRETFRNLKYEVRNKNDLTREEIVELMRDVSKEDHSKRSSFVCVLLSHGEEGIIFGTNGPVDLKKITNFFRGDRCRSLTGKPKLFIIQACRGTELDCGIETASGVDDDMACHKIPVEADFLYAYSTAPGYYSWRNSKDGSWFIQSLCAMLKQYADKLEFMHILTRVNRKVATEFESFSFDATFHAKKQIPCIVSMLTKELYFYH
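assay system = Procaspase-3 D3A mutant | signal = absorbance at 405 nm, 0 and 120 min | times = 1 h preincubation plus 2 h reaction at 25 °C | repeats = single replicate | read-out = % activation between DMSO and enzyme-spiked controls | medium = Zinc-free HEPES saline buffer with Triton X-100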
procasp7 counter = counter-screen for procaspase-3 activators: activators of human procaspase-7; recombinant procaspase-7, Ac-DEVD-pNA absorbance 405 nm; D23A/D198A/D206A triple mutant, cannot self-cleave; scale: DMSO 0, 5 µM enzyme 100; activation, % at 8.5 µM; actives 0.093% (n = 330,000);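 active means percent activation above the screen-wide mean plus 3 SD, cut at about 25% in these data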
Target sequence (P55210 whole entry D23A/D198A/D206A): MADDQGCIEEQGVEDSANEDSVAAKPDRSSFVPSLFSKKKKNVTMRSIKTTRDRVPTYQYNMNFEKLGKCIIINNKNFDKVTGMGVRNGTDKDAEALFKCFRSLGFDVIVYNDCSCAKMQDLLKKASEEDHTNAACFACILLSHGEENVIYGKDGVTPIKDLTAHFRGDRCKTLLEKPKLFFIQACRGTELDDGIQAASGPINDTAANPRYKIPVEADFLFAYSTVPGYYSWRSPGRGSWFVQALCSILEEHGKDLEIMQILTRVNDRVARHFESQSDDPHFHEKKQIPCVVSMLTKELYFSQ
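Material: Procaspase-7 triple mutant (PC-7 D3A) | Quantity: 2 µM procaspase-7 mutant as dispensed | Reagent: DEVD-pNA substrate | Times: 1 h preincubation, 2 h reaction | Technique: 405 nm absorbance of p-nitroaniline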
PolyA inh = blocks polyadenylation in yeast reporter cells. S. cerevisiae SKY197-pL101 polyadenylation reporter, beta-gal luminescence; efflux-impaired pdr1/pdr3 knockout yeast; score 100 = 6 SD above DMSO. activity score, % at 12 µM. actives 0.02% (n = 300,000). AID 1875;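 active means lowest replicate activity score at least 50, where 100 means six control SD above control mean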;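 further: yeast exposed to compound for 9 h at 30 °C; higher score means more reporter readthrough which indicates perturbed polyadenylation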
* = called active by the depositor; . = no result shown.

SMILES	AHR act	procasp3 activ	procasp7 counter	PolyA inh
COc1ccc(/C=C/c2nc(N)nc(-c3ccccc3O)n2)cc1	59.4*	6.2	0.5	7.7
Cc1ccc(-c2cc(C(=O)Nc3nccs3)c3ccccc3n2)o1	55.3*	-18.6	-33.5	-22.6
O=C(C1CCC(=O)N(C2CC2)C1)N1CCC(Oc2cccc(C(F)(F)F)c2)CC1 (stereo not drawn)	.	.	.	6.6
Cc1cc(C)nc(SCC(=O)c2c(N)n(C)c(=O)n(C)c2=O)n1	50.1*	-1.2	3.7	25.2
CSCCC(NC(=O)c1ccccc1)C(=O)NCCCn1nc(C)cc1C (stereo not drawn)	3.4	0.5	-0.8	.
Cc1ccc(CN=Cc2[nH]c3ccc(Br)c(Cl)c3c2O)cc1	29.5	-3.2	-2.6	-13.2
Cc1nc(C)c(-c2csc(Nc3cccc(O)c3)n2)s1	2.1	-5.8	4.5	-4.3
C/C(CC(=O)Nc1cc(Cl)ccc1Cl)=N\NC(=O)COc1cccc(C)c1	37.0	3.6	2.4	-6.1
O=C(CCl)NC(Cc1c[nH]c2ccc(OCc3ccccc3)cc12)C(=O)O (stereo not drawn)	1.4	-0.9	-4.6	16.5
CCCCN(C1CCS(=O)(=O)C1)S(=O)(=O)c1ccc(OC)c(OC)c1 (stereo not drawn)	-0.2	-4.2	6.8	3.1
Cc1ccc(S(=O)(=O)N(C)CC(=O)N2CC(C)OC(C)C2)cc1 (stereo not drawn)	-1.8	10.9	7.6	8.8
O=c1c2[nH]c3ccccc3c2ncn1CCCn1ccnc1	65.6*	7.5	7.0	17.0
Nc1c(S(=O)(=O)c2cccs2)c2nc3ccccc3nc2n1CCc1ccccc1	-7.6	6.2	5.4	-1.4
COc1ccc(CC(=O)N/N=C/c2c(C)n(C)c3ccccc23)cc1OC	47.9*	-3.5	-1.6	-11.0
COc1cc(-c2ccccc2)nc2ccccc12	47.6*	-6.2	9.3	-19.8
O=C(O)CSc1cc(NS(=O)(=O)c2ccc(Cl)cc2)c2ccccc2c1O	49.6*	-8.7	-22.2	-7.8
Cc1ccc(NC(=O)c2ccc3c(c2)OCO3)cc1Cl	13.4	5.2	-2.7	28.2
O=C(c1ccc(Cl)cc1)C1CCN(CC(=O)N2CCCCC2)CC1	-1.5	8.7	-0.8	-18.5
COc1ccc2c(C)cc(N3CCN(c4ccc(F)cc4)CC3)nc2c1	69.1*	7.0	-3.0	-3.5
COc1ccc(N/C(N)=N/c2nc(C)cc(C)n2)c(OC)c1	62.6*	1.2	-4.8	0.2
Cc1cc(=O)c2ccccc2n1Cc1ccccc1	57.4*	5.0	5.7	10.8
O=C(Nc1nc2ccc(Cl)cc2s1)c1ccco1	10.4	-2.4	16.5	-24.6
COc1ccc(N2COC3c4cccc5cccc(c45)C32)cc1 (stereo not drawn)	30.1	-16.5	-1.9	3.4
CC(CN1CCCCC1)OC(=O)COc1ccc(Br)cc1 (stereo not drawn)	-1.1	-3.4	4.7	1.2
Cc1ccc2[nH]c(C(=O)N3CCN(c4cccc(Cl)c4)CC3)cc2c1	1.4	10.4	-8.6	-29.6
SMILES	AHR act	procasp3 activ	procasp7 counter	PolyA inh
O=S(=O)([O-])C(c1ccccc1)[n+]1ccccc1 (stereo not drawn)	-4.1	6.2	-1.9	12.7
c1ccc(-c2noc(-c3ccc4ccccc4c3)n2)nc1	-18.1	-1.9	0.2	-20.2
COc1ccc(NC(=O)CN2CCN(C(=O)N3CCOCC3)CC2)cc1	1.4	-21.6	-3.8	-3.4
COc1ccc(C#Cc2c(-c3ccsc3)oc3ccc(N4CCOCC4)cc23)cc1	70.1*	-4.6	-8.1	-7.6
COc1cc2c(cc1NC(=O)c1ccncc1)oc1ccccc12	63.5*	-1.4	11.5	-18.9
O=C(CN1CCN(c2ccccn2)CC1)Nc1cccc(Br)c1	3.6	-5.3	-17.2	-7.7
O=C(CN(Cc1ccccc1Cl)C(=O)c1csnn1)NCc1ccccc1	-0.4	-10.8	-9.6	9.7
CCC1(C)Cc2c(sc3nc(NN)n(C)c(=O)c23)CO1 (stereo not drawn)	62.4*	-9.4	-5.8	3.0
O=C(N/N=C/c1c(Cl)cccc1Cl)c1ccc(F)cc1	15.7	-2.5	6.0	-1.4
CN1C(=O)NC(c2ccccc2)C2=C1CN(c1ccc3ccccc3c1)C2=O (stereo not drawn)	67.8*	2.5	3.3	-10.5
O=C(Nc1cccc(S(=O)(=O)NC2=NCCC2)c1)c1cc(Cl)ccc1[N+](=O)[O-]	0.0	-9.6	-3.6	6.1
Cc1nc(NC(=O)c2ccccc2)sc1-c1csc(Nc2ccc(Cl)cc2)n1	58.5*	-8.0	-16.6	-6.4
O=C(NC1CC1)c1cc2ccccc2o1	-0.3	-0.2	3.0	3.8
Cc1nc(-c2ccccc2)nc2[nH]c(-c3ccccc3)cc(=O)c12	69.4*	1.7	-0.2	-8.1
CCOC(=O)c1ccc(Cl)c(NC(=O)c2cccnc2)c1	-1.0	8.3	-2.6	0.5
O=C(CSC1=Nc2ccccc2C2CC=NN12)NCc1ccco1 (stereo not drawn)	66.0*	2.6	-12.0	.
Cc1cc(C)cc(NC(=O)C(OC(=O)Cn2cnc3c2c(=O)n(C)c(=O)n3C)c2ccccc2)c1 (stereo not drawn)	9.2	14.0	4.5	-0.7
Cc1cc(OCC(O)CNC(C)(C)C)ccc1Cl (stereo not drawn)	7.9	3.9	-1.0	19.4
O=c1c2ccccc2nc(COc2ccccc2)n1/N=C/c1cn[nH]c1-c1ccccc1	4.7	-1.5	0.1	-13.4
Cc1cccc(NC(=O)CSCC(=O)N(C)CCOc2ccc(Cl)cc2)c1	0.0	-3.6	-0.3	-18.3
C/C(=N\NC(=O)c1cccnc1)c1cccc([N+](=O)[O-])c1	45.5	0.6	3.0	-8.6
COc1ccccc1NC(=O)c1ccc(S(=O)(=O)N(C)C)cc1	9.9	3.2	-0.2	20.5
Cc1cc(C)n2nc(N)c(N=Nc3ccccc3)c2n1	60.4*	-3.9	-3.8	-8.5
Cc1cc(C)c2nc(NC(=O)C3CSC4(C)CCC(=O)N34)sc2c1 (stereo not drawn)	-8.2	-1.0	-3.8	.
c1cc(Nc2ncnc3sc4c(c23)CCC4)ccn1	-0.2	10.2	-3.2	4.9
SMILES	AHR act	procasp3 activ	procasp7 counter	PolyA inh
CCN(CC(=O)Nc1ccc(OC)cc1)C(=O)c1oc2c(Cl)cccc2c1C	53.0*	-8.9	13.7	5.9
COc1ccc(-c2nc(-c3cccs3)c(-c3cccs3)[nH]2)cc1O	47.5*	-9.4	-11.2	-3.4
Cc1nc(S/C(=C/c2ccc(-c3ccc(Cl)cc3)o2)C(=O)O)n[nH]1	57.2*	-9.4	-1.5	12.7
CCCOc1ccccc1N/C(N)=N/c1nc(C)cc(C)n1	55.7*	5.2	-9.8	-22.7
Brc1ccc(-c2nc(N/N=C/c3cccnc3)c3ccccc3n2)cc1	42.6	-2.3	0.4	1.8
c1ccc(-c2csc(-c3ccncc3)n2)cc1	5.6	3.3	-4.9	-15.8
O=C(NCc1ccccn1)C(=O)NCC1OCCN1S(=O)(=O)c1ccc([N+](=O)[O-])cc1 (stereo not drawn)	1.1	3.7	-4.2	-11.6
CN(C)c1oc(/C=C/c2ccccc2)nc1C#N	50.5*	-2.9	2.2	-11.3
Cc1ccc2nc(NNC(=O)c3ccc4c(c3)OCCO4)sc2c1	47.6*	-11.4	-11.4	-0.9
